Values after ≈ are worked out from the molar mass of the structure shown. Active and inactive are the calls of the source. No cut-off for these calls is given here.
How the values were obtained:
[1] = tested on: NCI-H460; assay: Antineoplastic activity against human NCI-H460 cells; format: functional; conditions: read-out: ED50 (the source's name)
[2] = tested on: KM-20L2; assay: Antineoplastic activity against human KM20L2 cells; format: functional; conditions: read-out: ED50 (the source's name)
[3] = tested on: Candida albicans; assay: Antimicrobial activity against Candida albicans at 64 ug/ml by broth microdilution susceptibility assay; format: functional, organism-based
Outline: (§1)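 Yeast panel (Candida albicans, Cryptococcus neoformans) tested by broth microdilution following the NCCLS reference method for yeasts (M27-A). MIC taken as the lowest compound concentration giving no visible growth (optically clear).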

[4] = tested on: Staphylococcus aureus; assay: Antimicrobial activity against Staphylococcus aureus by broth microdilution susceptibility assay; format: functional
Outline: (§2)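 Bacteria tested by broth microdilution following the NCCLS standard for aerobically growing bacteria (M7-A4). MIC read as the lowest compound concentration that blocked all visible growth of the organism (optically clear wells).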

[5] = tested on: Streptococcus pneumoniae; assay: Antimicrobial activity against Streptococcus pneumoniae by broth microdilution susceptibility assay; format: functional; outline: as §2
[6] = tested on: Enterobacter cloacae; assay: Antimicrobial activity against Enterobacter cloacae at 64 ug/ml by broth microdilution susceptibility assay; format: functional, organism-based; outline: as §2
[7] = tested on: Neisseria gonorrhoeae; assay: Antimicrobial activity against Neisseria gonorrhoeae by broth microdilution susceptibility assay; format: functional; outline: as §2
[8] = tested on: Cryptococcus neoformans; assay: Antimicrobial activity against Cryptococcus neoformans at 64 ug/ml by broth microdilution susceptibility assay; format: functional, organism-based; outline: as §1
[9] = tested on: Enterococcus faecalis; assay: Antimicrobial activity against Enterococcus faecalis at 64 ug/ml by broth microdilution susceptibility assay; format: functional, organism-based; outline: as §2
[10] = tested on: Micrococcus luteus; assay: Antimicrobial activity against Micrococcus luteus at 64 ug/ml by broth microdilution susceptibility assay; format: functional, organism-based; outline: as §2
[11] = tested on: Escherichia coli; assay: Antimicrobial activity against Escherichia coli at 64 ug/ml by broth microdilution susceptibility assay; format: functional, organism-based; outline: as §2
[12] = tested on: P388; assay: Antineoplastic activity against mouse P388 cells; format: functional; conditions: read-out: ED50 (the source's name)
[13] = tested on: SK-MEL-5; assay: Antineoplastic activity against human SK-MEL-5 cells; format: functional; conditions: read-out: ED50 (the source's name)
[14] = tested on: OVCAR-3; assay: Antineoplastic activity against human OVCAR-3 cells; format: functional; conditions: read-out: ED50 (the source's name)
[15] = tested on: SF-295; assay: Antineoplastic activity against human SF295 cells; format: functional; conditions: read-out: ED50 (the source's name)
[16] = tested on: A498; assay: Antineoplastic activity against human A498 cells; format: functional; conditions: read-out: ED50 (the source's name)
[17] = tested on: Cryptococcus neoformans; assay: Antimicrobial activity against Cryptococcus neoformans by broth microdilution susceptibility assay; format: functional; outline: as §1
[18] = tested on: Enterococcus faecalis; assay: Antimicrobial activity against Enterococcus faecalis by broth microdilution susceptibility assay; format: functional; outline: as §2
[19] = tested on: Micrococcus luteus; assay: Antimicrobial activity against Micrococcus luteus by broth microdilution susceptibility assay; format: functional; outline: as §2
[20] = tested on: Stenotrophomonas maltophilia; assay: Antimicrobial activity against Stenotrophomonas maltophilia at 64 ug/ml by broth microdilution susceptibility assay; format: functional, organism-based; outline: as §2

Row | EC50 [1] | EC50 [2] | MIC [4] | MIC [5] | MIC [7] | EC50 [12] | EC50 [13] | EC50 [14] | EC50 [15] | EC50 [16] | MIC [17] | MIC [18] | MIC [19] | Compound | Activity [3] | Activity [6] | Activity [8] | Activity [9] | Activity [10] | Activity [11] | Activity [20]
1 | > 10 µg/mL | > 10 µg/mL | 64 µg/mL | 16 µg/mL | < 0.5 µg/mL | 3 µg/mL |  |  |  |  |  |  |  | COc1cc2ccnc3c2c(c1OP(=O)([O-])[O-])N(C)C=C3.[Na+].[Na+] [HYSTATIN 1] | inactive | inactive | inactive | inactive | inactive | inactive | 
2 | 3.2 µg/mL (≈ 14 µM) | 3.6 µg/mL (≈ 15.8 µM) |  |  |  | 3.6 µg/mL (≈ 15.8 µM) | 4.3 µg/mL (≈ 18.8 µM) | 4.9 µg/mL (≈ 21.5 µM) | 4.1 µg/mL (≈ 18 µM) | 3.2 µg/mL (≈ 14 µM) |  |  |  | COc1cc2ccnc3c2c(c1OC)NC=C3 [AAPTAMINE] |  |  |  |  |  |  | 
3 | 2.4 µg/mL (≈ 10.5 µM) | 2.3 µg/mL (≈ 10.1 µM) | 16 µg/mL (≈ 70.1 µM) | 8 µg/mL (≈ 35 µM) | < 0.5 µg/mL | 0.28 µg/mL (≈ 1.23 µM) | 1.6 µg/mL (≈ 7.01 µM) | 1.2 µg/mL (≈ 5.26 µM) | 2.6 µg/mL (≈ 11.4 µM) | 2.2 µg/mL (≈ 9.64 µM) | 64 µg/mL (≈ 280 µM) | 32 µg/mL (≈ 140 µM) | 32 µg/mL (≈ 140 µM) | COc1cc2ccnc3c2c(c1O)N(C)C=C3 [ISOAAPTAMINE] | inactive | inactive |  |  |  | inactive | inactive
4 |  |  |  |  |  | 59 µg/mL (≈ 228 µM) |  |  |  |  |  |  |  | COC1=Cc2ccnc3ccnc(c23)C1(OC)OC |  |  |  |  |  |  | 

Row | Compound | EC50 [1] | EC50 [2] | MIC [4] | MIC [5] | MIC [7] | EC50 [12] | EC50 [13] | EC50 [14] | EC50 [15] | EC50 [16] | MIC [17] | MIC [18] | MIC [19] | Activity [3] | Activity [6] | Activity [8] | Activity [9] | Activity [10] | Activity [11] | Activity [20]
5 | COC1=Cc2ccnc3ccnc(c23)C1=O [DEMETHYLOXY-AAPTAMINE] | 2.3 µg/mL (≈ 10.8 µM) | 2.1 µg/mL (≈ 9.9 µM) |  |  |  | 0.31 µg/mL (≈ 1.46 µM) | 1 µg/mL (≈ 4.71 µM) | 0.39 µg/mL (≈ 1.84 µM) | 2.8 µg/mL (≈ 13.2 µM) | 4.2 µg/mL (≈ 19.8 µM) |  |  |  |  |  |  |  |  |  | 

— ChEMBL document CHEMBL1151159, “Antineoplastic agents. 380. Isolation and X-ray crystal structure determination of isoaaptamine from the Republic of Singapore Hymeniacidon sp. and conversion to the phosphate prodrug hystatin 1” (2004)
